Published values of several laboratories.
Compare with care: the assays were run in different laboratories.
CYP2C9: Cytochrome P450 2C9 (CYP2C9, Homo sapiens, UniProt P11712)

Compound	tested on	assay	test system	setting	endpoint	value
CSc1ccccc1C(=O)NCCn1cc(C(=O)NCc2cccc(C)n2)c(=O)c2cc3c(cc21)OCO3	CYP2C9	enzyme activity, inhibitor	human, liver microsomes	20 min, without NADPH, with preincubation	IC50	> 100 µM
N#Cc1ccc(C[C@H](NC(=O)c2cc3cc(F)ccc3[nH]2)C(=O)N2CCc3ccccc32)cc1	–	metabolic stability	rat, liver microsomes	10 µM, pH 7.4	half-life	76 min
OCc1ccc(-c2nn(Cc3ccccn3)c3ccccc23)o1	–	metabolic stability	rat, liver microsomes	1 µM, pH 7.4	half-life	11 min
CN(C)C(=O)c1cc2cnc(Nc3ccc(-c4ccc5c(=O)cc(N6CCOCC6)oc5c4)cc3)nc2n1C1CCCC1.Cl	–	–	BALB/c mouse, plasma	oral, 20 mg/kg	AUC(0-inf)	7810 ng·h/mL
COc1ccc(-c2coc3cc(O[C@@H]4O[C@H](CO)[C@@H](O)[C@H](O)[C@H]4O)ccc3c2=O)cc1O	CYP2C9	enzyme activity, inhibitor	human, liver microsomes	–	IC50	> 200 µM
CSc1ccccc1C(=O)NCCn1cc(C(=O)NCc2cccc(C)n2)c(=O)c2cc3c(cc21)OC(F)(F)O3	CYP2C9	enzyme activity, inhibitor	human, liver microsomes	20 min, without NADPH, with preincubation	IC50	> 100 µM
Cc1ccc(-c2nnc(N[C@@H](Cc3ccc(C#N)cc3)C(=O)N3CCc4ccccc43)o2)cc1	–	metabolic stability	rat, liver microsomes	10 µM, pH 7.4	half-life	14 min
OCc1ccc(-c2nn(Cc3ccccc3)c3ccccc23)o1	–	metabolic stability	rat, liver microsomes	–	half-life	5 min
CC(=O)O[C@@H]1[C@@H](O)[C@H](O[C@H]2CC[C@]34C[C@]35CC[C@]3(C)[C@@H]([C@@]6(C)CC[C@@H](C(C)(C)O)O6)[C@@H](O)C[C@@]3(C)[C@@H]5C[C@H](O[C@@H]3O[C@H](CO)[C@@H](O)[C@H](O)[C@H]3O)[C@H]4C2(C)C)OC[C@H]1O	CYP2C9	enzyme activity, inhibitor	human, liver microsomes	–	IC50	> 200 µM
